Results on six molecules are retold here after ChEMBL document CHEMBL2331335, “Synthesis of hemslecin A derivatives: a new class of hepatitis B virus inhibitors” (Bioorg Med Chem Lett, 2013).

The subject of data set [1] is Hepatitis B virus. Briefly: Antiviral activity against HBV infected in human HepG2.2.15 cells assessed as inhibition of viral surface antigen production. It counts as functional, organism-based. As to conditions: HepG2 2.2.15. The gist of the method: (§1)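 Assayed in HBV-producing HepG 2.2.15 cells, with tenofovir as positive control. HBsAg, HBeAg and HBV DNA replication were each measured, and IC50 was taken as the compound concentration giving 50% inhibition of the given marker.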

A short description of data set [2]: Cytotoxicity against human HepG2.2.15 cells. It counts as cell-based, HepG2 2.2.15. Put shortly: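 Cytotoxicity was tested in HepG 2.2.15 cells alongside the anti-HBV assay. CC50 was taken as the compound concentration required to destroy 50% of the cells.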
The nature of data set [3]: Selectivity index, ratio of CC50 for human HepG2.2.15 cells to IC50 for HBV infected in human HepG2.2.15 cells assessed as inhibition of viral surface antigen production. It counts as functional. The gist of the method:
(§2)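 Selectivity index was calculated as CC50 (HepG 2.2.15 cytotoxicity) divided by IC50 for the given marker (HBV DNA replication, HBeAg or HBsAg), all measured in HepG 2.2.15 cells.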

Data set [4] deals with Hepatitis B virus. Briefly: Antiviral activity against HBV infected in human HepG2.2.15 cells assessed as inhibition of viral e antigen production. The class given is functional, organism-based. As to conditions: HepG2 2.2.15. Put shortly:
as §1

Data set [5] is described as follows: Selectivity index, ratio of CC50 for human HepG2.2.15 cells to IC50 for HBV infected in human HepG2.2.15 cells assessed as inhibition of viral e antigen production. The class given is functional. The gist of the method: as §2
Data set [6] is described as follows: Selectivity index, ratio of CC50 for human HepG2.2.15 cells to IC50 for HBV infected in human HepG2.2.15 cells assessed as inhibition of viral DNA replication. The class given is functional. The gist of the method:
as §2

Data set [7] concerns Hepatitis B virus. The data set is described as follows: Antiviral activity against HBV infected in human HepG2.2.15 cells assessed as inhibition of viral DNA replication. It counts as functional, organism-based. As to conditions: HepG2 2.2.15. Put shortly: as §1

As usually defined, the IC50 is the concentration that gives 50% inhibition. By CC50 is commonly meant the concentration that lowers cell viability or growth by half. Low readings indicate harm at low concentration, high ones better tolerance by the cells. Regarding `CC(=O)O[C@@H]1[C@@H](O)C[C@@H]2C(=CC[C@@H]3[C@@]2(C)C(=O)C[C@]2(C)[C@@H]([C@@](C)(O)C(=O)CCC(C)(C)OC(C)=O)[C@H](O)C[C@@]32C)C1(C)C`, the values for the IC50 in the data set on Hepatitis B virus [1], in the data set with Hepatitis B virus [4] and in the data set on Hepatitis B virus [7] were 190 µM, over 254 µM and 2.8 µM, respectively. In addition, the CC50 in data set [2] is 254 µM. For the same molecule, the “Ratio CC50/IC50” value in data set [3] was 1.3; in data set [5], under 1; in data set [6], 89.7.
For `CC(=O)O[C@H]1C[C@@H]2C(=CC[C@@H]3[C@@]2(C)C(=O)C[C@]2(C)[C@@H]([C@@](C)(O)C(=O)CCC(C)(C)OC(C)=O)[C@H](O)C[C@@]32C)C(C)(C)[C@@H]1OC(C)=O`, the IC50 with Hepatitis B virus [1] is 22.4 µM; with Hepatitis B virus [4], 46.7 µM; with Hepatitis B virus [7], 9.8 µM. This molecule also gave a CC50 in data set [2] of 546 µM. Also, the “Ratio CC50/IC50” value was 24.3 in data set [3], 11.7 in data set [5] and 55.6 in data set [6].
On to `CCC(=O)O[C@@H]1[C@@H](O)C[C@@H]2C(=CC[C@@H]3[C@@]2(C)C(=O)C[C@]2(C)[C@@H]([C@@](C)(O)C(=O)CCC(C)(C)OC(C)=O)[C@H](O)C[C@@]32C)C1(C)C`, for which the IC50 in the data set on Hepatitis B virus [1] is 18.4 µM; with Hepatitis B virus [4] it was 17 µM; with Hepatitis B virus [7], 3.1 µM. Also, the CC50 in data set [2] turned out to be 100 µM. Moreover, the entries for the “Ratio CC50/IC50” value in data set [3], in data set [5] and in data set [6] were 5.5, 5.9 and 31.9, respectively.
`CCC(=O)O[C@H]1C[C@@H]2C(=CC[C@@H]3[C@@]2(C)C(=O)C[C@]2(C)[C@@H]([C@@](C)(O)C(=O)CCC(C)(C)OC(C)=O)[C@H](O)C[C@@]32C)C(C)(C)[C@@H]1OC(=O)CC`: the IC50 in the data set with Hepatitis B virus [1] turned out to be 9.9 µM; in the data set on Hepatitis B virus [4], 596 µM; in the data set on Hepatitis B virus [7] it was 7.2 µM. Besides, in data set [2], the CC50 is over 596 µM. The results for the “Ratio CC50/IC50” value in data set [3], in data set [5] and in data set [6] were over 60, over 1 and over 83.4, respectively.
Turning to `CCCC(=O)O[C@H]1C[C@@H]2C(=CC[C@@H]3[C@@]2(C)C(=O)C[C@]2(C)[C@@H]([C@@](C)(O)C(=O)CCC(C)(C)OC(C)=O)[C@H](O)C[C@@]32C)C(C)(C)[C@@H]1O`, the results for the IC50 with Hepatitis B virus [1], with Hepatitis B virus [4] and with Hepatitis B virus [7] were over 12.4 µM, over 12.4 µM and 6.1 µM, respectively. In data set [2], this molecule yielded a CC50 of 12.4 µM. The results for the “Ratio CC50/IC50” value in data set [3], in data set [5] and in data set [6] were under 1, under 1 and 2, respectively.
Consider `CC(=O)OC(C)(C)CCC(=O)[C@](C)(O)[C@H]1[C@H](O)C[C@@]2(C)[C@@H]3CC=C4[C@@H](C[C@H](O)[C@@H](O)C4(C)C)[C@]3(C)C(=O)C[C@]12C` [HEMSLECIN A], for which the IC50 with Hepatitis B virus [1] was over 66.2 µM; with Hepatitis B virus [4], over 66.2 µM; in the data set with Hepatitis B virus [7] it was 11.4 µM. For the same molecule, in data set [2], the CC50 turned out to be 66.2 µM. Besides, the entries for the “Ratio CC50/IC50” value in data set [3], in data set [5] and in data set [6] were under 1, under 1 and 5.8, respectively.
